Experimental data pooled from the literature.
Lines come from different studies, so protocols differ.
Target: Protein-tyrosine kinase 6 (PTK6, Homo sapiens, UniProt Q13882)

`COc1cc(-c2cn(C3CCc4ccccc4N(CC(F)(F)F)C3=O)nn2)ccc1-n1ccc(C)n1` (centres unmarked) gave a remaining binding of 100% (cell-free assay, competition with immobilised ligand; 1 µM).
`C[C@@H]1CCN(c2nccc(-c3cnn4ncccc34)n2)C1` has a remaining binding of 100% (binding; 1 µM).
The remaining binding of `COc1ncc2cc3ccccc3nc2c1C#N` is reported as 100% (cell-free assay, competition with immobilised ligand; 5 µM).
`F[C@@H]1CCN(c2nccc(-c3cnn4ncccc34)n2)C1` has a remaining binding of 89% (binding; 1 µM).
With `Cc1cnc(Nc2ccc(C(=O)N3CCC(N4CCCC4)CC3)cc2)nc1-c1cc2ccccc2s1` the remaining binding was 26% (binding, competition with immobilised ligand; 1 µM).
With `O=C1NC(c2ccccn2)Sc2ccccc21` (centres unmarked) the remaining binding was 100% (cell-free assay, competition with immobilised ligand; 1 µM).
`COc1cnc(Nc2cccc(S(N)(=O)=O)c2)nc1N1CCN(c2ccccc2)C(=O)C1` gave a remaining binding of 100% (binding, competition with immobilised ligand; 1 µM).
`CN([C@@H]1CCc2c(CC(=O)O)c3cc(S(C)(=O)=O)ccc3n2C1)S(=O)(=O)c1ccc(F)cc1` gave a remaining binding of 92% (cell-free assay, competition with immobilised ligand; 1 µM).
`CNC(=O)[C@@H]1CC[C@@H](n2c(-c3ccc4cnccc4c3)nc3ccc(C(=O)NCc4cccc(C(N)=O)c4)cc32)C1` gave a remaining binding of 100% (binding, competition with immobilised ligand; 1 µM).
The remaining binding of `CN(C)c1nccc(-c2cnc3ncccn23)n1` is reported as 92% (binding; 1 µM).
For `O=C(NCCCN1CCOCC1)c1ccc(Nc2nccc(-c3cc4ccccc4s3)n2)cc1`, the remaining binding was 79% (binding, competition with immobilised ligand; 1 µM).
`c1cnn2ncc(-c3ccnc(N4CCC45COC5)n3)c2c1` gave a remaining binding of 83% (binding; 1 µM).
With `CS(=O)(=O)NCC[C@H](NC(=O)c1cncc2c1cnn2-c1ccc(F)cc1)c1ccnc(S(C)(=O)=O)c1` the remaining binding was 96% (cell-free assay, competition with immobilised ligand; 1 µM).
The remaining binding of `O=C(Nc1c[nH]nc1C(=O)NC1CCNCC1)c1cc(F)cc(F)c1` is reported as 100% (binding, competition with immobilised ligand; 1 µM).
`Cc1c(NC(=O)c2cc(C(N)=O)nc3cc(F)ccc23)c(C(F)(F)F)nn1Cc1ccc(C#N)cc1` has a remaining binding of 100% (cell-free assay, competition with immobilised ligand; 1 µM).
The remaining binding of `C=CC(=O)N1CCC(C(=O)NCC(=O)N2CCN(c3nc(-c4cnc(N)nc4C(F)F)nc(N4CCOCC4)n3)CC2)CC1` is reported as 100% (binding, competition with immobilised ligand; 1 µM).
For `CN(C)c1ncc(F)c(-c2cnn3ncccc23)n1`, the remaining binding was 99% (binding; 1 µM).
The remaining binding of `Nc1ncc2c(n1)-c1c([nH]c3ccc(C#CC4CC4)cc13)CCCC2` is reported as 97% (binding, competition with immobilised ligand; 1 µM).
For `CCOC(=O)c1cc2cc(-c3cc(C(=O)NCc4ccc(C(=O)O)cc4)nn3C)ccc2[nH]1`, the remaining binding was 98% (cell-free assay, competition with immobilised ligand; 0.1 µM).
`CN(C)c1nccc(-c2cnn3ncccc23)n1` gave a remaining binding of 100% (binding; 1 µM).
